# Measurements taken from ChEMBL document CHEMBL1629690, “Development of hexadecyloxypropyl tenofovir (CMX157) for treatment of infection caused by wild-type and nucleoside/nucleotide-resistant HIV” (Antimicrob Agents Chemother, 2010).
# Experiments:
# [1] = test system: PBMC; experiment: Cellular uptake in PHA/IL-2-stimulated human PBMC at 1 uM after 24 hrs by MS/MS analysis; type: ADME, cell-based; settings: BLD = below limit of detection
# In short: (§1)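 PHA-stimulated (4 μg/ml PHA, 48 to 72 h; 20 U/ml rhIL-2) human PBMCs at 2 × 10^6 cells/ml in RPMI 1640 with 15% FBS, given tenofovir or prodrug (final 0.01 to 10 μM) for 24 h at 37°C. Cells washed three times in cold 0.9% NaCl, counted, and 1 × 10^7 cell aliquots pelleted. TFV, TFV-MP and TFV-PP were separated by ion-pairing reverse-phase LC and detected by positive-ion electrospray MS. Output is pmol per 10^6 cells.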
# [2] = test system: PBMC; experiment: Cellular uptake in human PBMC at 10 uM assessed as TFV-monophosphate after 24 hrs by MS/MS analysis; type: ADME, cell-based
# In short: (§2)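 Human PBMCs, unstimulated or PHA/IL-2-stimulated, at 2 × 10^6 cells/ml in RPMI 1640 with 15% FBS, exposed 24 h at 37°C to final 0.01, 0.1, 1.0 or 10 μM of the prodrug, or 1.0 or 10 μM tenofovir. After cold saline washes the cells were counted and 1 × 10^7-cell pellets made. TFV, TFV-MP and TFV-PP were measured by ion-pairing LC with positive-ion electrospray MS as pmol/10^6 cells.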
# [3] = test system: HepG2; experiment: Cytotoxicity against human HepG2 cells after 24 hrs by XTT assay; type: cell-based; settings: hepg2, 24 h
# In short: (§3)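 Six-concentration growth-inhibition test: 10 to 0.032 μM for the prodrug and TDF, up to 100 μM for TFV, with Triton X-100 run in parallel. Cell lines were split 1:2 the day before and seeded at 5 × 10^3 to 2 × 10^4 cells/well, with adherent lines left overnight. Dendritic cells were derived with GM-CSF/IL-4 for 7 days, then LPS 10 ng/ml for 2 days. Viability was read by XTT.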
# [4] = test system: PBMC; experiment: Cellular uptake in PHA/IL-2-stimulated human PBMC at 10 uM assessed as TFV-monophosphate after 24 hrs by MS/MS analysis; type: ADME, cell-based; in short: as §1
# [5] = test system: PBMC; experiment: Cellular uptake in human PBMC at 1 uM assessed as TFV-monophosphate level after 24 hrs by MS/MS analysis; type: ADME, cell-based; in short: as §2
# [6] = test system: PBMC; experiment: Cellular uptake in human PBMC at 1 uM after 24 hrs by MS/MS analysis; type: ADME, cell-based; in short: as §2
# [7] = test system: CEM-SS; experiment: Cytotoxicity against human CEM-SS cells after 24 hrs by XTT assay; type: cell-based; in short: as §3
# [8] = test system: PBMC; experiment: Cellular uptake in PHA/IL-2-stimulated human PBMC at 1 uM assessed as TFV-monophosphate level after 24 hrs by MS/MS analysis; type: ADME, cell-based; in short: as §1
# [9] = test system: Human immunodeficiency virus 1; experiment: Antiviral activity against HIV1 group O isolate BCF02 infected in human PBMC after 48 to 72 hrs by MTS assay; type: functional, organism-based; settings: Human immunodeficiency virus 1, isolate BCF02
# In short: (§4)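 Fresh donor PBMCs, HIV- and HBV-seronegative, were stimulated with 4 μg/ml PHA for 48 to 72 h and kept on 20 U/ml rhIL-2. Cells pooled from at least two donors were seeded at 5 × 10^4 per well and infected at MOI ~0.1. Nine compound concentrations were run in triplicate wells for 7 days.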
# [10] = test system: PBMC; experiment: Cellular uptake in PHA/IL-2-stimulated human PBMC at 0.01 uM assessed as TFV-monophosphate after 24 hrs by MS/MS analysis; type: ADME, cell-based; settings: BLD = below limit of detection
# In short: (§5)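 PHA/IL-2-stimulated PBMCs at 2 × 10^6 cells/ml (5 × 10^7 per flask) were exposed for 24 h at 37°C. Cells were washed three times in cold 0.9% NaCl and counted by trypan blue. Aliquots of 1 × 10^7 cells were pelleted. TFV, TFV-MP and TFV-PP were separated by ion-pairing reverse-phase gradient LC and detected by positive electrospray. Results are given as pmol/10^6 cells.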
# [11] = test system: PBMC; experiment: Cellular uptake in PHA/IL-2-stimulated human PBMC at 1 uM assessed as TFV level after 24 hrs by MS/MS analysis; type: ADME, cell-based; in short: as §1
# [12] = test system: Human immunodeficiency virus 1; experiment: Antiviral activity against HIV1 subtype A isolate 92RW009 infected in human PBMC after 48 to 72 hrs by MTS assay; type: functional, organism-based; settings: Human immunodeficiency virus 1, isolate 92RW009; in short: as §4
# [13] = test system: Human immunodeficiency virus 1; experiment: Antiviral activity against HIV1 subtype E isolate CMU08 infected in human PBMC after 48 to 72 hrs by MTS assay; type: functional, organism-based; settings: Human immunodeficiency virus 1, isolate CMU08; in short: as §4
# [14] = test system: Human immunodeficiency virus 1; experiment: Antiviral activity against HIV1 subtype D isolate 92UG024 infected in human PBMC after 48 to 72 hrs by MTS assay; type: functional, organism-based; settings: Human immunodeficiency virus 1, isolate 92UG024; in short: as §4
# [15] = test system: PBMC; experiment: Cellular uptake in PHA/IL-2-stimulated human PBMC at 0.1 uM assessed as TFV-monophosphate after 24 hrs by MS/MS analysis; type: ADME, cell-based; settings: BLD = below limit of detection; in short: as §5
# [16] = test system: PBMC; experiment: Cellular uptake in PHA/IL-2-stimulated human PBMC at 0.1 uM assessed as TFV-diphosphate after 24 hrs by MS/MS analysis; type: ADME, cell-based; in short: as §5
# [17] = test system: PBMC; experiment: Cellular uptake in PHA/IL-2-stimulated human PBMC at 0.01 uM assessed as TFV-diphosphate after 24 hrs by MS/MS analysis; type: ADME, cell-based; in short: as §5
# [18] = test system: Human immunodeficiency virus 1; experiment: Antiviral activity against HIV1 subtype A isolate 92UG029 infected in human MDM […] by MTS assay; type: functional, organism-based; settings: Human immunodeficiency virus 1, isolate 92UG029
# [19] = test system: Human immunodeficiency virus 1; experiment: Antiviral activity against HIV1 isolate JR-CSF infected in human PBMC after 48 to 72 hrs by MTS assay in presence of 100% human serum; type: functional; settings: Human immunodeficiency virus 1, JRCSF ISOLATE
# In short: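 The value is an estimate for 100% human serum, extrapolated from JR-CSF EC50s measured in PHA/IL-2 PBMCs. Those assays used a virus preincubation/spinoculation step and contained 0 to 30% human serum on top of 15% FBS.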
# [20] = test system: Human immunodeficiency virus 1; experiment: Antiviral activity against HIV1 subtype F isolate 93BR020 infected in human PBMC after 48 to 72 hrs by MTS assay; type: functional, organism-based; settings: Human immunodeficiency virus 1, isolate 93BR020; in short: as §4
# [21] = test system: Human immunodeficiency virus 1; experiment: Antiviral activity against HIV1 group O isolate BCF03 infected in human PBMC after 48 to 72 hrs by MTS assay; type: functional, organism-based; settings: Human immunodeficiency virus 1, isolate BCF03; in short: as §4
# [22] = test system: Human immunodeficiency virus 1; experiment: Antiviral activity against HIV1 subtype B isolate 92BR014 infected in human PBMC after 48 to 72 hrs by MTS assay; type: functional, organism-based; settings: Human immunodeficiency virus 1, isolate 92BR014; in short: as §4
# [23] = test system: PBMC; experiment: Cellular uptake in PHA/IL-2-stimulated human PBMC at 0.1 uM assessed as TFV level after 24 hrs by MS/MS analysis; type: ADME, cell-based; settings: BLD = below limit of detection; in short: as §5
# [24] = test system: PBMC; experiment: Cellular uptake in human PBMC at 0.1 uM assessed as TFV-monophosphate after 24 hrs by MS/MS analysis; type: ADME, cell-based; settings: BLD = below limit of detection; in short: as §2
# [25] = test system: Human immunodeficiency virus 1; experiment: Antiviral activity against HIV1 subtype F isolate 93BR019 infected in human PBMC after 48 to 72 hrs by MTS assay; type: functional, organism-based; settings: Human immunodeficiency virus 1, isolate 93BR019; in short: as §4
# [26] = test system: Human immunodeficiency virus 1; experiment: Antiviral activity against HIV1 subtype B isolate 96USHIPS7 infected in human PBMC after 48 to 72 hrs by MTS assay; type: functional, organism-based; settings: Human immunodeficiency virus 1, isolate 96USHIPS7; in short: as §4
# [27] = test system: Human immunodeficiency virus 1; experiment: Antiviral activity against HIV1 subtype G isolate RU132 infected in human PBMC after 48 to 72 hrs by MTS assay; type: functional, organism-based; settings: Human immunodeficiency virus 1, isolate RU132; in short: as §4
Structure (SMILES),Drug uptake [2] [pmol/10^6 cells],Activity [3],Activity [7],EC50 [9] [nM],EC50 [12] [nM],EC50 [13] [nM],EC50 [14] [nM],EC50 [18] [nM],EC50 [20] [nM],EC50 [25] [nM],EC50 [27] [nM],also measured
C[C@H](Cn1cnc2c(N)ncnc21)OCP(=O)(O)O [TENOFOVIR ANHYDROUS],0.05,Non-toxic,Non-toxic,,,,,,,,,Drug uptake [1]: BLD; Drug uptake ([4]; BLD = below limit of detection): BLD; Drug uptake ([5]; BLD = below limit of detection): BLD; Drug uptake [6]: Not Active; Drug uptake ([8]; BLD = below limit of detection): BLD
CCCCCCCCCCCCCCCCOCCCOP(=O)(O)CO[C@H](C)Cn1cnc2c(N)ncnc21 [TENOFOVIR EXALIDEX],0.12,Non-toxic,Non-toxic,5,3.3,2.3,2.1,1.3,2.7,2.7,2.2,Drug uptake [10]: BLD; Drug uptake [11]: 0.56 pmol/10^6 cells; Drug uptake [15]: BLD; Drug uptake [16]: 0.25 pmol/10^6 cells; Drug uptake [4]: 0.9 pmol/10^6 cells; Drug uptake [5]: 0.05 pmol/10^6 cells; Drug uptake [17]: 0.07 pmol/10^6 cells; EC50 [19]: 53 nM; EC50 [21]: 5 nM; EC50 [22]: 1.5 nM; Drug uptake [23]: BLD; Drug uptake [24]: BLD; EC50 [26]: 1.5 nM; Drug uptake [8]: 0.3 pmol/10^6 cells
Cc1cn([C@H]2C[C@H](N=[N+]=[N-])[C@@H](CO)O2)c(=O)[nH]c1=O [ZIDOVUDINE],,,,1.7,14,5.5,6.3,1.2,9.6,9.6,4.7,
